Results published in ChEMBL document CHEMBL1155539, “Discovery of 4-[1-[([1-[4-(trifluoromethyl)benzyl]-1H-indol-7-yl]carbonyl)amino]cyclopropyl]benzoic acid (MF-766), a highly potent and selective EP4 antagonist for treating inflammatory pain” (Bioorg Med Chem Lett, 2010).
pIC50, pKi: −log10 of the molar value.

Tests used:
Prostacyclin receptor = Prostacyclin receptor (Homo sapiens, UniProt P43119); experiment: Displacement of [3H]iloprost from human prostanoid IP receptor expressed in HEK293-EBNA cells after 60 mins by scintillation counting; assay type: cell-based
Chain of Prostacyclin receptor (P43119 whole entry): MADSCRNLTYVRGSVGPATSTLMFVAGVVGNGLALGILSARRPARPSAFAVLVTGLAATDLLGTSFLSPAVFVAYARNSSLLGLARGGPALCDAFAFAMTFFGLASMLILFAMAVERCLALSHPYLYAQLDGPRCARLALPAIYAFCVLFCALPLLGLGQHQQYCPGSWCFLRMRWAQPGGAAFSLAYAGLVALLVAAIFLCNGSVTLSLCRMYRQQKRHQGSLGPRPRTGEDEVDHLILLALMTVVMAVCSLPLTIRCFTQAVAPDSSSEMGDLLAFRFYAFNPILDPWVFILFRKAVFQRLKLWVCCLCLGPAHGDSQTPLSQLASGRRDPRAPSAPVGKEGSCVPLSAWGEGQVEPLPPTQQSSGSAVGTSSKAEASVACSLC

[1] = biological target: T1, Prostaglandin D2 receptor (Homo sapiens, UniProt Q13258); experiment: Displacement of [3H]PGD2 from human Prostanoid DP1 receptor expressed in HEK293-EBNA cells after 60 mins by scintillation counting; assay type: cell-based
T1 sequence (Q13258 whole entry): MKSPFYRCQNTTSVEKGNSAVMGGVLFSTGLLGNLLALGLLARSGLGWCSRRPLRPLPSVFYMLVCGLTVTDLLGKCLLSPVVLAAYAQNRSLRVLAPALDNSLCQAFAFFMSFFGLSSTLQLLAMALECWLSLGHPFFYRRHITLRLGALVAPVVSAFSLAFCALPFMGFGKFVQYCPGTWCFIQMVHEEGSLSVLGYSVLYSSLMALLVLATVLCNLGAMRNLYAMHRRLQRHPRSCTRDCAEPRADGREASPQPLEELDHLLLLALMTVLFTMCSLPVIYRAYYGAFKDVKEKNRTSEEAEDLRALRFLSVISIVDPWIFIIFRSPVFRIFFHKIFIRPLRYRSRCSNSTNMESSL

Thromboxane A2 receptor = biological target: T2, Thromboxane A2 receptor (Homo sapiens, UniProt P21731); experiment: Displacement of [3H]SQ-29548 from human prostanoid TP receptor expressed in HEK293-EBNA cells after 60 mins by scintillation counting; assay type: cell-based
T2 sequence (P21731 whole entry): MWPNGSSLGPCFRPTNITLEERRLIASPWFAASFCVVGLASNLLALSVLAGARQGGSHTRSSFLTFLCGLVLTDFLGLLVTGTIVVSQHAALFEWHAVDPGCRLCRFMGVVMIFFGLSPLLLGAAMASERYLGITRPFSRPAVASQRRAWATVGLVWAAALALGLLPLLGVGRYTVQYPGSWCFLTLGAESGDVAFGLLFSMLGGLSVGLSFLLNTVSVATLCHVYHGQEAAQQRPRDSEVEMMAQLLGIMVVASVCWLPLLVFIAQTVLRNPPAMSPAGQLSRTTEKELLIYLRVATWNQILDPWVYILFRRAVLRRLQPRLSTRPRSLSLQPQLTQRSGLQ

[2] = biological target: T3, Prostaglandin E2 receptor EP3 subtype (Homo sapiens, UniProt P43115); experiment: Displacement of [3H]PGE2 from human prostanoid EP3 receptor expressed in HEK293-EBNA cells after 60 mins by scintillation counting; assay type: cell-based
T3 sequence (P43115 whole entry): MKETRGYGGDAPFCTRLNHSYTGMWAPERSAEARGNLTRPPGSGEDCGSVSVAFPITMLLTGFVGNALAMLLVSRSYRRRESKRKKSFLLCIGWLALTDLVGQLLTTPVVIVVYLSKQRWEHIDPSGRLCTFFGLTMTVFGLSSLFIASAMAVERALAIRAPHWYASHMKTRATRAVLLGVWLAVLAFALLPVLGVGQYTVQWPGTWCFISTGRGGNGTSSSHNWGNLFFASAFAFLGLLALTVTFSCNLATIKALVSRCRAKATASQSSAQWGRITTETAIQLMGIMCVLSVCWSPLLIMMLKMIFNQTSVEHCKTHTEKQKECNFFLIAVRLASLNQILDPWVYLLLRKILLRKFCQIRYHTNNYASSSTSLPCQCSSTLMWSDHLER

[3] = biological target: T4, Prostaglandin D2 receptor 2 (Homo sapiens, UniProt Q9Y5Y4); experiment: Displacement of [3H]PGD2 from human Prostanoid DP2 receptor expressed in HEK293-EBNA cells after 60 mins by scintillation counting; assay type: cell-based
T4 sequence (Q9Y5Y4 whole entry): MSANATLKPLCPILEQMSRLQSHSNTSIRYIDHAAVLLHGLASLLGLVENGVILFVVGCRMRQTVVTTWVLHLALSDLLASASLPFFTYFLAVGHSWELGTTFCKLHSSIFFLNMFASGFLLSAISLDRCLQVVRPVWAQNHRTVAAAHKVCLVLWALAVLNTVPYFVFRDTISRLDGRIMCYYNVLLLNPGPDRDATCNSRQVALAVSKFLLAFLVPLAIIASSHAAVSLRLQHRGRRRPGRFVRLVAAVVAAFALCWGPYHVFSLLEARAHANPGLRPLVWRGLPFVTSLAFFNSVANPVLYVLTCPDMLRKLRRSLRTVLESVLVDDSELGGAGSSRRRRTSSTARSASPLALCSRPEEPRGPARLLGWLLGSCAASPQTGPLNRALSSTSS

[4] = biological target: T5, Prostaglandin E2 receptor EP1 subtype (Homo sapiens, UniProt P34995); experiment: Displacement of [3H]PGE2 from human prostanoid EP1 receptor expressed in HEK293-EBNA cells after 60 mins by scintillation counting; assay type: cell-based
T5 sequence (P34995 whole entry): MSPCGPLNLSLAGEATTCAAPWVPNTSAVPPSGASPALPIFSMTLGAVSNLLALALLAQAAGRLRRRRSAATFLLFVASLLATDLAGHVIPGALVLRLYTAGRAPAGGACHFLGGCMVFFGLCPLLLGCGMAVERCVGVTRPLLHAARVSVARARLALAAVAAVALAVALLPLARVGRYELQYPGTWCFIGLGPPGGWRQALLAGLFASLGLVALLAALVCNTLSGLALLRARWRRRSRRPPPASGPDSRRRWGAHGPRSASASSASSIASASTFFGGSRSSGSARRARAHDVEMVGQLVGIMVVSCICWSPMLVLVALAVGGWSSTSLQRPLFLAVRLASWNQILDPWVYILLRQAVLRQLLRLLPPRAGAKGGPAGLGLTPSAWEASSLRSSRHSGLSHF

[5] = biological target: Prostaglandin F2-alpha receptor (Homo sapiens, UniProt P43088); experiment: Displacement of [3H]PGF2alpha from human prostanoid FP receptor expressed in HEK293-EBNA cells after 60 mins by scintillation counting; assay type: cell-based
Chain of Prostaglandin F2-alpha receptor (P43088 whole entry): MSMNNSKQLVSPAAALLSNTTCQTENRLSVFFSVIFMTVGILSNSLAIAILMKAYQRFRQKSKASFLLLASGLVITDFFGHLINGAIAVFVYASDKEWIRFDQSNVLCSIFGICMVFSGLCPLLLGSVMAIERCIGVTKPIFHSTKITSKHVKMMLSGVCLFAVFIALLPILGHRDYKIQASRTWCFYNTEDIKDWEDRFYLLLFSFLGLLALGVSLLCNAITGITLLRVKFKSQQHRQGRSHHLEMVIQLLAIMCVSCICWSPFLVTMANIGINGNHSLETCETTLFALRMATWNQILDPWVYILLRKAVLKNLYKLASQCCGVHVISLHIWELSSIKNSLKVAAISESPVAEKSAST

[6] = biological target: Prostaglandin E2 receptor EP2 subtype (Homo sapiens, UniProt P43116); experiment: Displacement of [3H]PGE2 from human prostanoid EP2 receptor expressed in HEK293-EBNA cells after 60 mins by scintillation counting; assay type: cell-based
Chain of Prostaglandin E2 receptor EP2 subtype (P43116 whole entry): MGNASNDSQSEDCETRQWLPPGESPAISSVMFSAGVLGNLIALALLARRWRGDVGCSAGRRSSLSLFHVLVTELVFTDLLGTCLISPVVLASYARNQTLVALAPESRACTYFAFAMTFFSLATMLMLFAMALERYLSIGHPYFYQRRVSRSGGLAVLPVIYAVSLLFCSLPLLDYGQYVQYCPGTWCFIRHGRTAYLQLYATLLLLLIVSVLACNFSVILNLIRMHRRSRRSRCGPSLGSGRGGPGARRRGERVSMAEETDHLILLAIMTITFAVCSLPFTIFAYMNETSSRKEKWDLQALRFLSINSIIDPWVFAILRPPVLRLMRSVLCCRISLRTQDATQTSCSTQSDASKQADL

[7] = biological target: T6, Prostaglandin E2 receptor EP4 subtype (Homo sapiens, UniProt P35408); experiment: Displacement of [3H]PGE2 from human prostanoid EP4 receptor expressed in HEK293-EBNA cells after 60 mins by scintillation counting; assay type: cell-based
T6 sequence (P35408 whole entry): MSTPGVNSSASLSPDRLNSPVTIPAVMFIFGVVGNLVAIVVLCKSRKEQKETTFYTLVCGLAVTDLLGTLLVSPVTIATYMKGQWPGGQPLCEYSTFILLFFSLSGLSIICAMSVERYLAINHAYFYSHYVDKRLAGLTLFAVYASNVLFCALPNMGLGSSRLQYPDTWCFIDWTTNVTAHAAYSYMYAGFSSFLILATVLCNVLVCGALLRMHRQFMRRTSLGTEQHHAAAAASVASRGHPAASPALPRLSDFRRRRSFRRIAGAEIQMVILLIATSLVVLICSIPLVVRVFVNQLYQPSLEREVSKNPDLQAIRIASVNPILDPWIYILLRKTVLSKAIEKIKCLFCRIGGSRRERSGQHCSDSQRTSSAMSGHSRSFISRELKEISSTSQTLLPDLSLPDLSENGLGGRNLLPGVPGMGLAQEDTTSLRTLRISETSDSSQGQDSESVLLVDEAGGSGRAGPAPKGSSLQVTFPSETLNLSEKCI

[8] = biological target: T6, Prostaglandin E2 receptor EP4 subtype; experiment: Antagonist activity at human prostanoid EP4 receptor expressed in HEK293 cells assessed as inhibition of PGE2-induced cAMP accumulation by scintillation proximity assay; assay type: functional, cell-based
Outline: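 Read-out was inhibition of PGE2-induced cAMP accumulation at EP4. Values are means from at least two independent experiments.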

Rattus norvegicus = experiment: Antiinflammatory activity in rat assessed as inhibition of complete Freund's adjuvant-induced paw swelling administered daily once 9 days after adjuvant challenge measured on day 18; assay type: functional
Outline: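 Rat adjuvant-induced arthritis model with daily dosing in mg/kg/day. Dose groups were 0, 0.001, 0.01, 0.1 and 1 mg/kg, plus a non-AIA control group. Primary and secondary paw swelling were scored as % inhibition relative to vehicle-treated arthritic rats, and ED50 was estimated from the dose–response.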

| SMILES | pKi (Prostacyclin receptor) | pKi [1] | pKi (Thromboxane A2 receptor) | pKi [2] | pKi [3] | pKi [4] | pKi [5] | pKi [6] | pKi [7] | pIC50 [8] | ED80 (Rattus norvegicus) | ED50 (Rattus norvegicus) |
| --- | --- | --- | --- | --- | --- | --- | --- | --- | --- | --- | --- | --- |
| C[C@H](NC(=O)c1cccc2ccn(Cc3cccc(Cl)c3)c12)c1ccc(C(=O)O)cc1 | ≤ 5.60 | 7.80 | ≤ 5.60 | ≤ 5.60 | ≤ 5.60 | ≤ 5.60 | ≤ 5.60 | ≤ 5.60 | 8.57 | 8.23 | – | – |
| C[C@H](NC(=O)c1cccc2ccn(Cc3ccc(C(F)(F)F)cc3)c12)c1ccc(C(=O)O)cc1 | ≤ 6.24 | 5.86 | ≤ 6.24 | ≤ 6.24 | ≤ 6.24 | ≤ 6.24 | ≤ 6.24 | ≤ 6.24 | 9.21 | 8.57 | – | – |
| C[C@H](NC(=O)c1cc(Cl)cc2ccn(Cc3cccc(Cl)c3)c12)c1ccc(C(=O)O)cc1 | ≤ 6.96 | 7.20 | ≤ 6.96 | ≤ 6.96 | ≤ 6.96 | ≤ 6.96 | ≤ 6.96 | ≤ 6.96 | 9.09 | 8.82 | – | – |
| C[C@H](NC(=O)c1cccc2c(Cl)cn(Cc3cccc(Cl)c3)c12)c1ccc(C(=O)O)cc1 | ≤ 6.03 | 7.85 | ≤ 6.03 | ≤ 6.03 | ≤ 6.03 | ≤ 6.03 | ≤ 6.03 | ≤ 6.03 | 7.70 | – | – | – |
| C[C@H](NC(=O)c1cc(F)cc2ccn(Cc3cccc(Cl)c3)c12)c1ccc(C(=O)O)cc1 | ≤ 6.30 | 6.39 | ≤ 6.30 | ≤ 6.30 | ≤ 6.30 | ≤ 6.30 | ≤ 6.30 | ≤ 6.30 | 8.62 | 8.48 | – | – |
| C[C@H](NC(=O)c1cc(Cl)cc2ccn(Cc3ccc(C(F)(F)F)cc3)c12)c1ccc(C(=O)O)cc1 | ≤ 7.00 | 6.68 | ≤ 7.00 | ≤ 7.00 | ≤ 7.00 | ≤ 7.00 | ≤ 7.00 | ≤ 7.00 | 9.36 | 8.95 | – | – |
| C[C@H](NC(=O)c1cccc2ccn(Cc3cc(Cl)cc(OC(F)(F)F)c3)c12)c1ccc(C(=O)O)cc1 | ≤ 6.59 | 7.31 | ≤ 6.59 | ≤ 6.59 | ≤ 6.59 | ≤ 6.59 | ≤ 6.59 | ≤ 6.59 | 9.42 | 8.85 | – | – |
| Cc1cc2cccc(C(=O)N[C@@H](C)c3ccc(C(=O)O)cc3)c2n1Cc1cccc(Cl)c1 | – | 6.35 | – | – | – | – | – | – | 7.25 | – | – | – |
| O=C(O)c1ccc(C2(NC(=O)c3cc(Cl)cc4ccn(Cc5ccc(C(F)(F)F)cc5)c34)CC2)cc1 | ≤ 5.89 | 6.25 | ≤ 5.89 | ≤ 5.89 | ≤ 5.89 | ≤ 5.89 | ≤ 5.89 | ≤ 5.89 | 9.51 | 8.90 | – | – |
| C[C@H](NC(=O)c1cc(Cl)ccc1Oc1ccc(F)cc1)c1ccc(C(=O)O)cc1 | – | – | – | – | – | – | – | – | – | – | 11.5 mg/kg | – |
| C[C@H](NC(=O)c1cccc2ccn(Cc3cccc(C(F)(F)F)c3)c12)c1ccc(C(=O)O)cc1 | ≤ 6.11 | 6.05 | ≤ 6.11 | ≤ 6.11 | ≤ 6.11 | ≤ 6.11 | ≤ 6.11 | ≤ 6.11 | 8.32 | 7.93 | – | – |
| CS(=O)(=O)c1ccc(C2=C(c3ccccc3)C(=O)OC2)cc1 [ROFECOXIB] | – | – | – | – | – | – | – | – | – | – | – | 0.7 mg/kg/day |
| Cc1cn(Cc2cccc(Cl)c2)c2c(C(=O)N[C@@H](C)c3ccc(C(=O)O)cc3)cccc12 | – | 5.92 | – | – | – | – | – | – | 7.40 | – | – | – |
